Scp1 inh – Scp-1 phosphatase inhibitors, primary screen, biochemical, colorimetric, uHTS. Recombinant Scp1, phosphopeptide, malachite green phosphate absorbance. Carboxy-terminal domain RNA polymerase II polypeptide A small phosphatase 1 (Homo …. hit rate 0.88% among 340,000. inhibition, % at 20 µM;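 active = inhibition above about 50% at 20 µM, limit read from the data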;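 also: plate controls were DMSO wells with enzyme for no effect and wells lacking enzyme for full effect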
Target sequence (Q9GZU7 76-261 limits assumed): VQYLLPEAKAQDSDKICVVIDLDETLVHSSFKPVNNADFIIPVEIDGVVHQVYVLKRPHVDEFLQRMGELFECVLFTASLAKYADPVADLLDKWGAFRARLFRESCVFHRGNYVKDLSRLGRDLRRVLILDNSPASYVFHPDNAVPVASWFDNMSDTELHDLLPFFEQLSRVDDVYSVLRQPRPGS
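Times: enzyme reaction 45 min at room temperature, colour 5 min, stabilisation 30 min. Material: SCP-1 catalytic fragment, aa 76-261. Medium: Acidic Tris acetate buffer with magnesium and detergent. Signal: colorimetric free-phosphate detection, absorbance 630 nm. Read-out basis: % inhibition of SCP-1 phosphate liberation. Reagent: Phosphorylated 17-residue peptide substrate.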
LMPTP inh – LMPTP phosphatase inhibitors, primary screen, biochemical, fluorescence intensity, uHTS. Low molecular weight phosphotyrosine protein phosphatase (Homo sapiens), P24666. recombinant LMPTP-A, OMFP fluorogenic substrate. inhibition, % at 20 µM. hit rate 0.22% among 360,000;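 active = compounds that cut the enzyme signal by at least half of the control window in the single-dose screen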;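 also: plate controls were DMSO wells with enzyme plus substrate for no effect and substrate without enzyme for full effect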
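test system = LMPTP-A | amount = 0.625 nM LMPTP-A final | reagent = fluorogenic phosphatase substrate OMFP at 400 µM final | incubation = 50 min at room temperature | benchmarks = no-enzyme low control, uninhibited high control | medium = Bis-Tris pH 6.0, DTT, detergent | signal = fluorescence intensity of OMFP turnover product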
DNMT1 inh – human DNMT1 methyltransferase inhibitors, primary screen, biochemical, molecular beacon, fluorescence, HinP1I cleavage, uHTS; DNA (cytosine-5)-methyltransferase 1 (Homo sapiens), P26358; inhibition (reported as % activation of signal), % at 10 µM; hit rate 0.83% among 360,000; AID 588458, 2011; in the data active = inhibition above about 50%
SUMO1-SIM PPI – modulators of SUMO1 protein-protein interactions, primary screen, biochemical, uHTS. inhibition, % at 20 µM. hit rate 0.33% among 360,000. SUMO1 binding to a labelled peptide, TR-FRET, 1 h. Small ubiquitin-related modifier 1 (Homo sapiens), P63165; in the data active = inhibition above about 37%
Rpn11 block – Rpn11 (PSMD14) deubiquitinase inhibitors, primary screen, biochemical, fluorescence polarization, uHTS; hit rate 0.59% among 360,000; inhibition, % at 20 µM; human 26S proteasome, Ub4-pepOG fluorescence polarization; 20S core pre-blocked with epoxomicin; AID 588493, 2011;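 active = inhibition at 20 µM, scaled to each plate's controls, above about 33%, limit read from the data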
Target sequence (O00487 whole entry, looked up): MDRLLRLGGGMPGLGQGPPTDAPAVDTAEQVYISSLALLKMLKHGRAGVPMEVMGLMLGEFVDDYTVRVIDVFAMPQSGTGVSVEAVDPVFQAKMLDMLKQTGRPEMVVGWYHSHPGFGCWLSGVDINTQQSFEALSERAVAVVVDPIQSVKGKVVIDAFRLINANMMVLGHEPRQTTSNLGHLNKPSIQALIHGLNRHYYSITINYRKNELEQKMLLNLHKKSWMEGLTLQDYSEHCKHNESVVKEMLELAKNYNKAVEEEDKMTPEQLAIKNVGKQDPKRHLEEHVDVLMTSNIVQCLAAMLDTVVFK
STEP inh – STEP phosphatase inhibitors, primary screen, biochemical, fluorescence intensity, uHTS; inhibition, % at 20 µM; recombinant STEP, OMFP fluorogenic substrate; hit rate 0.25% among 360,000; Tyrosine-protein phosphatase non-receptor type 5 (Homo sapiens), P54829;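 active = inhibition at 20 µM, scaled per plate between control wells, above about 37%, limit read from the data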;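 also: 0% = DMSO with enzyme and substrate and 100% = substrate only without enzyme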
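System: isolated STEP enzyme; schedule: 20 min enzyme reaction at room temperature, protected from light; medium: Bis-Tris buffer pH 6.0, 2.5 mM DTT, 0.005% Tween 20; signal: fluorescence, 480/540 nm; dosing: single compound dose of 20 µM, 1% DMSO final; also added: OMFP substrate, 25 µM final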
Scp-1 conf – Scp-1 phosphatase inhibitors, retest, confirmation, biochemical, colorimetric, single concentration. shares compounds with Scp1 inh. recombinant SCP-1 catalytic domain, phosphate release, malachite green absorbance. inhibition, % at 20 µM. hit rate 61% among 2,500;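 also: plate controls were DMSO with enzyme for no effect and buffer wells lacking enzyme for full effect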
MG interference – colorimetric readout interference by compounds, confirmation, artefact control for Scp-1 inhibitor project, biochemical, single concentration. shares compounds with Scp1 inh. 2,500 tested, under 10 active. apparent inhibition (interference), % at 20 µM. AID 540313, 2011. Colorimetric interference counterscreen, malachite green absorbance 630 nm;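 also: compounds added after enzyme reaction finished so only phosphate colour detection is probed; plate controls were DMSO wells with completed Scp-1 reaction for no effect and substrate wells lacking enzyme for full effect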
Scp-1 Tm shift – Scp-1 binding by thermal shift, confirmation, orthogonal assay for Scp-1 inhibitor project, biophysical, differential scanning fluorimetry; shares compounds with Scp1 inh; Recombinant SCP1, Sypro Orange thermal shift Tm; thermal shift relative to vanadate control, % at 40 µM; hit rate 25% among 1,500; AID 540329, 2011;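 active = substances whose mean melting-temperature shift, as a percentage of the reference inhibitor's shift, reaches about 5.3%, limit read from the data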;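 also: 0% = Tm of DMSO wells and 100% = Tm with sodium orthovanadate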
The depositor's hits bear a star; / = no result shown. Only some compounds are listed: those with a hit (about 2.3% of all), similar ones and a draw of the others.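 The calls were made as follows, unless noted: active = inhibition of at least 30% at 20 µM; inactive = the rest.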

SMILES	Scp1 inh	LMPTP inh	DNMT1 inh	SUMO1-SIM PPI	Rpn11 block	STEP inh	Scp-1 conf	MG interference	others
C[C@H](CO)N1C[C@H](C)[C@@H](CN(C)S(=O)(=O)c2ccccc2)Oc2ccc(NS(=O)(=O)c3ccccc3)cc2C1=O	24	-1	3	0	-5	-2	/	/
CCOc1ccc(C=NNc2ccc(S(=O)(=O)Nc3ccccc3C(=O)O)cc2[N+](=O)[O-])cc1OC	72*	37	-6	25	-5	98*	86*	-8	Scp-1 Tm shift=17*
CC1CN(C(=O)Nc2ccc3snnc3c2)c2ccccc21 (stereo unspecified)	-21	0	-4	0	0	-2	/	/
CCSc1nc2c([nH]1)c(=O)n(C)c(=S)n2C	61*	44	0	13	-4	6	75*	-21	Scp-1 Tm shift=4
O=C(CCc1nc2ccccc2c(=O)[nH]1)NNC(=O)c1cccc(Cl)c1	62*	0	3	10	6	1	-13	-20
C#CCOCCOCCOCCNc1nc(N2CCOCC2)nc(N2CCN(C(=O)[C@H](Cc3cc4ccccc4[nH]3)n3cc([C@@H](N)CC(C)C)nn3)CC2)n1	2	0	-11	-16	10	1	/	/
CC(=O)OCC(=O)C12OC(C)(C)OC1CC1C3CC=C4CC(O)CCC4(C)C3CCC12C (stereo unspecified)	-15	0	16	7	4	0	/	/
CS(=O)(=O)c1ccc2sc(NC(=O)c3cc4ccccc4o3)nc2c1	69*	2	3	-5	-3	-1	29	-16
O=C(NCC1CCCO1)C(c1ccncc1)N(Cc1cccs1)C(=O)Cn1nnc(-c2ccc(F)cc2)n1 (stereo unspecified)	-5	0	-12	-1	1	1	/	/
Cc1oc(-c2cccs2)cc1C(=O)N1CCCC(C)(C(=O)O)C1 (stereo unspecified)	/	0	1	-3	-1	2	/	/
O=C(CCN1C(=O)/C(=C/c2ccc(Cl)cc2)SC1=S)Nc1cccc(C(=O)O)c1	89*	1	0	-7	2	10	66*	-3	Scp-1 Tm shift=9.7*
CCC(O)CNC(=O)CCc1nnc(C2(c3ccc(Cl)cc3)CCC2)o1 (stereo unspecified)	-7	0	0	-1	2	6	/	/
COC(=O)CNC(=O)c1c(-c2c(Cl)cccc2Cl)noc1C	55*	0	0	2	-1	-6	-10	-12
Cc1ccc(Cl)cc1NC(=O)CSc1sc2c(O)cc(=O)[nH]c2c1C#N	56*	11	15	6	25	6	62*	-7	Scp-1 Tm shift=16*
CC(NC(=O)C1C2C=CC(C2)C1C(=O)O)c1ccccc1 (stereo unspecified)	0	-2	1	0	-2	1	/	/
O=C(Cn1ccc(NC(=O)OCc2ccccc2)nc1=O)NCc1ccc2c(c1)OCO2	3	-2	10	-1	-7	1	-8	-13
CCOC(=O)c1c(NC(=O)CSc2nnc(-c3c[nH]c4ccccc34)n2C)sc2c1CCCC2	53*	3	-27	1	4	0	32*	15	Scp-1 Tm shift=3
Cc1ccc(/C=C2\SC(=S)N(c3cccnc3)C2=O)o1	-5	1	-1	-6	28	5	/	/
CCOC(=O)C1(C)CCCN(C(=O)c2cccnc2)C1 (stereo unspecified)	/	-1	4	-1	6	-3	/	/
O=C(CCN1C(=O)/C(=C/c2ccc3c(c2)OCO3)SC1=S)Nc1cccc(C(=O)O)c1	69*	3	4	0	22	7	78*	-9	Scp-1 Tm shift=11*

Screening results as filed in PubChem BioAssay.
